The record followed here is ChEMBL document CHEMBL1152594, “The design and optimization of a series of 2-(pyridin-2-yl)-1H-benzimidazole compounds as allosteric glucokinase activators” (Bioorg Med Chem, 2009).

What is called EC50 is the midpoint of the concentration-response curve. The bioavailability is the share of a dose that reaches the circulation, judged against a reference dose that is usually intravenous. A word on the Cmax: it is the highest concentration seen after dosing. The term AUC denotes the area under the concentration-time curve, a measure of exposure. Broadly, the half-life is how long it takes for the measured level to halve.

Data set [1] concerns the target T1, Hexokinase-4 (Homo sapiens, UniProt P35557).
T1 sequence (P35557 whole entry): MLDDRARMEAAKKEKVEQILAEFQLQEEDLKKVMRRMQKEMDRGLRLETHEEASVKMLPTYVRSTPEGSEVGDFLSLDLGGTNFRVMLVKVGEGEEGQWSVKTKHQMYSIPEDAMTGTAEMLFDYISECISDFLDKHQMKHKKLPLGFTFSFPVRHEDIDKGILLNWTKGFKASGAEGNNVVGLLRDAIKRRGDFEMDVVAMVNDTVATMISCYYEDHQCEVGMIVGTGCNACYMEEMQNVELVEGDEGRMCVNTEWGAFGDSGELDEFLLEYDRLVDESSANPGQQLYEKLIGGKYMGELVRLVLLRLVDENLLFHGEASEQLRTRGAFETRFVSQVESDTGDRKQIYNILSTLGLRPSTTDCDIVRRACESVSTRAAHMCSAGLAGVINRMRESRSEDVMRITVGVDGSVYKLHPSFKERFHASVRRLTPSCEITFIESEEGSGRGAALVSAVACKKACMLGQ
As to the kind of experiment: Activation of human liver glucokinase expressed in Escherichia coli at 2.5 mM glucose concentration by glucose-6-phosphate coupled continuous spectrophotometric assay.

In data set [2] the target is T1, Hexokinase-4. Kind of data set: Activation of human liver glucokinase expressed in Escherichia coli at 10 mM glucose concentration by glucose-6-phosphate coupled continuous spectrophotometric assay.
Another data set relates to Mus musculus. Kind of data set: Hypoglycemic efficacy in high-fat diet-induced mouse assessed as acute glucose lowering at 10 mg/kg, po. Type of data set: functional, organism-based. Details: dose 10 mg/kg. Summed up: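 They received compound orally in 0.5% methylcellulose vehicle, or vehicle alone. Blood glucose was measured just before dosing and at 1, 2, 3 and 4 h after.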

Data set [3] can be described thus: Oral bioavailability in Beagle dog at 1 mg/kg, po. To be noted: in vivo.
For data set [4], the system named is Rattus norvegicus. Kind of data set: Hypoglycemic efficacy in Wistar rat assessed as reduction in area under the glucose curve at 1 mg/kg, po by oral glucose tolerance test. Type of data set: functional. Details: scale not given: the % may be the effect or the level left. An outline of the steps: (§1)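 In the Wistar rat OGTT, the compound was given orally. […] Groups were compared by one-way ANOVA followed by Dunnett's test, with significance at p < 0.05.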

The nature of data set [5]: Cmax in Sprague-Dawley rat at 1 mg/kg, iv and 3 mg/kg, po. Type of data set: ADME, organism-based. To be noted: in vivo. An outline of the steps:
(§2)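 Male SD rats received 1 mg/kg iv or 3 mg/kg po. Plasma AUC, Cmax, T1/2, CLp and oral bioavailability (F) were derived from these dosings.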

The subject of data set [6] is Rattus norvegicus. Kind of data set: Hypoglycemic efficacy in Wistar rat assessed as reduction in area under the glucose curve at 3 mg/kg, po by oral glucose tolerance test. It counts as functional. Further details: scale not given: the % may be the effect or the level left. An outline of the steps:
as §1

The nature of data set [7]: Cmax in Beagle dog at 0.3 mg/kg, iv and 1 mg/kg, po. To be noted: in vivo.
Data set [8] in a line: AUC in Sprague-Dawley rat at 1 mg/kg, iv and 3 mg/kg, po. To be noted: plasma. Type of data set: ADME, organism-based. Summed up: as §2
The nature of data set [9]: Plasma clearance in Sprague-Dawley rat at 1 mg/kg, iv and 3 mg/kg, po. It counts as ADME, organism-based. An outline of the steps: as §2
Data set [10] is described as follows: Oral bioavailability in Sprague-Dawley rat at 3 mg/kg, po. It counts as ADME, organism-based. To be noted: in vivo. An outline of the steps: as §2
Data set [11] can be described thus: AUC in Beagle dog at 0.3 mg/kg, iv and 1 mg/kg, po. To be noted: plasma.
Data set [12] can be described thus: Half life in Beagle dog at 0.3 mg/kg, iv and 1 mg/kg, po. To be noted: in vivo.
The nature of data set [13]: Half life in Sprague-Dawley rat at 1 mg/kg, iv and 3 mg/kg, po. It counts as ADME, organism-based. To be noted: in vivo. Summed up: as §2

The source made the active and inactive calls. The calls are words filed in the database; no cut-off is given here.

On to `CCS(=O)(=O)c1ccc(Oc2cc3nc(-c4ccccn4)[nH]c3cc2CN2CCCC2=O)cc1`, for which the figures for the EC50 on Hexokinase-4 [1] and at Hexokinase-4 [2] were 350 nM and 60 nM, respectively. Moreover, in the data set on Mus musculus, the outcome was Active.
With `CCN(Cc1cc2nc(-c3ccccn3)[nH]c2cc1Oc1ccc(S(=O)(=O)CC)cc1)C(C)=O`, the EC50 was found to be 500 nM on Hexokinase-4 [1] and 110 nM on Hexokinase-4 [2].
With `CCS(=O)(=O)c1ccc(Oc2cc3nc(-c4ccccn4)[nH]c3cc2CN(C)C(C)=O)cc1`, the EC50 on Hexokinase-4 [1] was determined as 300 nM; at Hexokinase-4 [2], 70 nM. Further, the result with Mus musculus was Active.
On to `CCS(=O)(=O)c1ccc(Oc2cc3[nH]c(-c4ccccn4)nc3cc2CCC(=O)N(C)C)cc1`, for which the EC50 at Hexokinase-4 [1] came to 620 nM; on Hexokinase-4 [2] it was 120 nM.
On to `CCS(=O)(=O)c1ccc(Oc2cc3nc(-c4ccccn4)[nH]c3cc2CN2C(=O)CCC2=O)cc1`, for which the bioavailability in data set [3] is 41%; in [10], 16%. For the same compound, the Activity with Rattus norvegicus [4] was 19%; in the data set on Rattus norvegicus [6], 27%. Also, the Cmax in [5] and in [7] was 400 nM each time. In addition, the results for the EC50 at Hexokinase-4 [1] and on Hexokinase-4 [2] were 160 nM and 40 nM, respectively. Further, the AUC in data set [8] amounted to 0.5 µM·h; in [11], 4 µM·h. For the same compound, the clearance in data set [9] worked out at 32 mL/min/kg. The result in the data set with Mus musculus was Active. Also, the half-life in [12] is 6.4 h; in data set [13] it was 0.6 h.
In the case of `CCS(=O)(=O)c1ccc(Oc2cc3nc(-c4ccccn4)[nH]c3cc2Cn2ccnc2)cc1`, the EC50 at Hexokinase-4 [1] was 430 nM; at Hexokinase-4 [2], 120 nM.
`CCS(=O)(=O)c1ccc(Oc2cc3nc(-c4ccccn4)[nH]c3cc2CN2CCN(C)C2=O)cc1`: the EC50 on Hexokinase-4 [1] came out at 320 nM; on Hexokinase-4 [2] it was 80 nM.
In the same order, the values of `CCS(=O)(=O)c1ccc(Oc2cc3nc(-c4ccccn4)[nH]c3cc2CN2CCCC2)cc1` are > 5000 nM and > 5000 nM.
The like results for `CCS(=O)(=O)c1ccc(Oc2cc3nc(-c4ccccn4)[nH]c3cc2CNC(C)=O)cc1` were, in that order, 1410 nM and 220 nM.
Consider `CCS(=O)(=O)c1ccc(Oc2cc3nc(-c4ccccn4)[nH]c3cc2CN2CCOC2=O)cc1`, for which the EC50 at Hexokinase-4 [1] was found to be 250 nM; at Hexokinase-4 [2] it was 60 nM. Further, the result in the data set with Mus musculus was inactive.
Take `CCS(=O)(=O)c1ccc(Oc2cc3nc(-c4ccccn4)[nH]c3cc2CN2C(=O)CN(C)C2=O)cc1`: the results for the half-maximal effective concentration (EC50) on Hexokinase-4 [1] and at Hexokinase-4 [2] were 180 nM and 60 nM, respectively.
In the same order, the values of `CCS(=O)(=O)c1ccc(Oc2cc3nc(-c4ccccn4)[nH]c3cc2CN2CCCS2(=O)=O)cc1` are 460 nM and 90 nM.
Take `CCS(=O)(=O)c1ccc(Oc2cc3nc(-c4ccccn4)[nH]c3cc2CN2C(=O)COC2=O)cc1`: the values for the EC50 at Hexokinase-4 [1] and on Hexokinase-4 [2] were 90 nM and 20 nM, respectively. Further, the outcome in the data set on Mus musculus was inactive.
For the compound `CCS(=O)(=O)c1ccc(Oc2cc3nc(-c4ccccn4)[nH]c3cc2Cc2nnnn2C)cc1`, the EC50 at Hexokinase-4 [1] came to 410 nM; at Hexokinase-4 [2], 70 nM.
As to `CCS(=O)(=O)c1ccc(Oc2cc3nc(-c4ccccn4)[nH]c3cc2CN2CCNC2=O)cc1`, the EC50 on Hexokinase-4 [1] and at Hexokinase-4 [2] was > 5000 nM in each case.
Consider `CCS(=O)(=O)c1ccc(Oc2cc3nc(-c4ccccn4)[nH]c3cc2CN2CCOCC2=O)cc1`, for which the concentration giving a half-maximal response (EC50) at Hexokinase-4 [1] was 280 nM; on Hexokinase-4 [2] it was 100 nM.
